In ChEMBL document CHEMBL4340542, “Design, synthesis and biological evaluation of 4-aniline-thieno[2,3-d]pyrimidine derivatives as MNK1 inhibitors against renal cell carcinoma and nasopharyngeal carcinoma” (Bioorg Med Chem, 2019) one finds IC50 and Activity data, which are given here for 79 compounds.

Calls of active or inactive are those of the source. The calls are words filed in the database; no cut-off is given here.

The target in one experiment is MAP kinase-interacting serine/threonine-protein kinase 1 (Homo sapiens, UniProt Q9BUB5). Description: Inhibition of human MNK1 using CREBtide substrate by gamma-[32P]-ATP competitive inhibition assay. An outline of the steps: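 Run as the Eurofins KinaseProfiler radiometric assay, competitive with γ-[32P]-ATP. IC50 taken as the mean of independent experiments; the footnote gives two.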
Chain of MAP kinase-interacting serine/threonine-protein kinase 1 (Q9BUB5 whole entry): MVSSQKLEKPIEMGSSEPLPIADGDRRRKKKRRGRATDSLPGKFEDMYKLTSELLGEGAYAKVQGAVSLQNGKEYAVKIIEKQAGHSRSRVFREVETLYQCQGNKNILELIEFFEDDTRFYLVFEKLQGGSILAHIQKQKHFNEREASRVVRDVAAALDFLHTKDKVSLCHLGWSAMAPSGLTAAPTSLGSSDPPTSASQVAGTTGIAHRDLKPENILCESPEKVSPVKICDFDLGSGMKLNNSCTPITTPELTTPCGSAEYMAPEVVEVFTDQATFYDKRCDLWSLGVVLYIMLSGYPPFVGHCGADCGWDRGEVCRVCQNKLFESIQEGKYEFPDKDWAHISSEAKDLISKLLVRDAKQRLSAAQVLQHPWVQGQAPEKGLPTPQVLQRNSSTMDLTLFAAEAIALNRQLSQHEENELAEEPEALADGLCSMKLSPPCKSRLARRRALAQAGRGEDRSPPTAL
One may read the IC50 as the concentration at which inhibition is half-maximal. Higher therefore signals weaker potency in that assay. `O=S(=O)(c1cccs1)N1CCc2c(sc3ncnc(Nc4cccc(F)c4)c23)C1` displayed an IC50 of 1500 nM. Still for that read-out and setting: the same measure for `COc1ccc(S(=O)(=O)N2CCc3c(sc4ncnc(Nc5cccc(C)c5)c34)C2)cc1`: 1410 nM; for `Brc1ccc(Nc2ncnc3sc4c(c23)CCN(Cc2ccccc2)C4)cc1`: 1690 nM; for `Clc1cccc(Nc2ncnc3sc4c(c23)CCCC4)c1`: 2430 nM. Same read-out and setting: the result for `Cc1ccc(Nc2ncnc3sc4c(c23)CCN(C)C4)c(Br)c1` reads 1650 nM; that for `O=S(=O)(c1cccs1)N1CCc2c(sc3ncnc(Nc4ccc(Cl)cc4F)c23)C1`, 1360 nM; that for `CC(C)(C)OC(=O)N1CCc2c(sc3ncnc(Nc4ccc(Br)cc4)c23)C1`, 1810 nM.

For `Clc1ccc(Nc2ncnc3sc4c(c23)CCCC4)cc1`, the IC50 came to 1620 nM. The same measure, in the same setting: the same measure for `O=[N+]([O-])c1ccccc1S(=O)(=O)N1CCc2c(sc3ncnc(Nc4cccc(Cl)c4)c23)C1`: 1640 nM. Still for that read-out and setting: the result for `O=S(=O)(c1ccc(F)cc1F)N1CCc2c(sc3ncnc(Nc4ccc(Br)cc4)c23)C1` reads 1730 nM; that for `O=S(=O)(c1ccc(F)cc1F)N1CCc2c(sc3ncnc(Nc4cccc(Cl)c4)c23)C1`, 1740 nM; that for `COc1cccc(Nc2ncnc3sc4c(c23)CCN(S(=O)(=O)c2ccccc2[N+](=O)[O-])C4)c1`, 2020 nM. Still for that read-out and setting: the result for `CN1CCc2c(sc3ncnc(Nc4ccc(Br)cc4)c23)C1` reads 1690 nM. `COc1cccc(Nc2ncnc3sc4c(c23)CCCC4)c1`: the IC50 is 1700 nM. The same measure, in the same setting: the same measure for `COc1cc(F)ccc1Nc1ncnc2sc3c(c12)CCN(S(=O)(=O)c1ccc(F)cc1F)C3`: 930 nM; for `Brc1ccc(Nc2ncnc3sc4c(c23)CCCC4)cc1`: 1510 nM.

Turning to `O=S(=O)(c1ccc(F)cc1F)N1CCc2c(sc3ncnc(Nc4ccc(Cl)cc4F)c23)C1`, the IC50 was determined as 1540 nM. The IC50 values of the last two compounds are within 1.5-fold of each other. Same read-out and setting: the result for `CN1CCc2c(sc3ncnc(Nc4cccc(Cl)c4)c23)C1` reads 1870 nM; that for `COc1ccc(S(=O)(=O)N2CCc3c(sc4ncnc(Nc5ccc(Br)cc5)c34)C2)cc1`, 1070 nM. The same measure, in the same setting: the result for `Clc1cccc(Nc2ncnc3sc4c(c23)CCN(Cc2ccccc2)C4)c1` reads 2290 nM; that for `Cc1cccc(Nc2ncnc3sc4c(c23)CCN(S(=O)(=O)c2ccccc2[N+](=O)[O-])C4)c1`, 2060 nM; that for `CN1CCc2c(sc3ncnc(Nc4cccc(F)c4)c23)C1`, 2040 nM.

`O=[N+]([O-])c1ccccc1S(=O)(=O)N1CCc2c(sc3ncnc(Nc4cccc(F)c4)c23)C1` displayed an IC50 of 1990 nM. On the same count and under the same terms, the same measure for `COc1cc(F)ccc1Nc1ncnc2sc3c(c12)CCN(S(=O)(=O)c1cccs1)C3`: 940 nM; for `Clc1ccc(Nc2ncnc3sc4c(c23)CCN(Cc2ccccc2)C4)cc1`: 1540 nM; for `Fc1cccc(Nc2ncnc3sc4c(c23)CCN(Cc2ccccc2)C4)c1`: 2080 nM. On the same count and under the same terms, the result for `O=S(=O)(c1cccs1)N1CCc2c(sc3ncnc(Nc4ccc(Cl)cc4)c23)C1` reads 1630 nM; that for `COc1cc(F)ccc1Nc1ncnc2sc3c(c12)CCN(C)C3`, 930 nM; that for `CC(C)(C)OC(=O)N1CCc2c(sc3ncnc(Nc4ccc(F)cc4F)c23)C1`, 1620 nM. Same read-out and setting: the result for `Fc1cccc(Nc2ncnc3sc4c(c23)CCCC4)c1` reads 2180 nM; that for `COc1cccc(Nc2ncnc3sc4c(c23)CCN(C)C4)c1`, 2290 nM; that for `Cc1cccc(Nc2ncnc3sc4c(c23)CCN(S(=O)(=O)c2cccs2)C4)c1`, 2130 nM. Compound `O=[N+]([O-])c1ccccc1S(=O)(=O)N1CCc2c(sc3ncnc(Nc4ccc(F)cc4F)c23)C1` yielded an IC50 of 1080 nM. Same read-out and setting: the same measure for `COc1cccc(Nc2ncnc3sc4c(c23)CCN(C(=O)OC(C)(C)C)C4)c1`: 1950 nM; for `Cc1cccc(Nc2ncnc3sc4c(c23)CCN(C)C4)c1`: 2220 nM; for `COc1ccc(S(=O)(=O)N2CCc3c(sc4ncnc(Nc5cccc(OC)c5)c34)C2)cc1`: 2140 nM. Still for that read-out and setting: the same measure for `COc1cccc(Nc2ncnc3sc4c(c23)CCN(S(=O)(=O)c2ccc(F)cc2F)C4)c1`: 1880 nM; for `O=[N+]([O-])c1ccccc1S(=O)(=O)N1CCc2c(sc3ncnc(Nc4ccc(Cl)cc4)c23)C1`: 1650 nM; for `COc1cccc(Nc2ncnc3sc4c(c23)CCN(S(=O)(=O)c2cccs2)C4)c1`: 2350 nM. Same read-out and setting: the result for `Fc1ccc(Nc2ncnc3sc4c(c23)CCN(Cc2ccccc2)C4)c(F)c1` reads 1100 nM. For the compound `O=S(=O)(c1cccs1)N1CCc2c(sc3ncnc(Nc4cccc(Cl)c4)c23)C1`, the IC50 was 1380 nM. This IC50 and that of the compound before are within 1.5-fold of each other. Still for that read-out and setting: the result for `COc1ccc(S(=O)(=O)N2CCc3c(sc4ncnc(Nc5cccc(F)c5)c34)C2)cc1` reads 1390 nM; that for `CC(C)(C)OC(=O)N1CCc2c(sc3ncnc(Nc4ccc(Cl)cc4F)c23)C1`, 2160 nM.

As to `Cc1ccc(Nc2ncnc3sc4c(c23)CCN(Cc2ccccc2)C4)c(Br)c1`, the IC50 was determined as 1570 nM. Still for that read-out and setting: the result for `Cc1ccc(Nc2ncnc3sc4c(c23)CCN(S(=O)(=O)c2ccccc2[N+](=O)[O-])C4)c(Br)c1` reads 1650 nM; that for `COc1cccc(Nc2ncnc3sc4c(c23)CCN(Cc2ccccc2)C4)c1`, 1920 nM.

Regarding `Cc1ccc(Nc2ncnc3sc4c(c23)CCN(S(=O)(=O)c2ccc(F)cc2F)C4)c(Br)c1`, the IC50 amounted to 1680 nM. The IC50 values of the last two compounds are within 1.5-fold of each other. Consider `O=S(=O)(c1ccc(F)cc1F)N1CCc2c(sc3ncnc(Nc4ccc(F)cc4F)c23)C1`, for which the IC50 turned out to be 1100 nM. On the same count and under the same terms, the same measure for `CC(C)(C)OC(=O)N1CCc2c(sc3ncnc(Nc4ccc(F)cc4Br)c23)C1`: 1720 nM; for `CN1CCc2c(sc3ncnc(Nc4ccc(F)cc4Br)c23)C1`: 1470 nM; for `O=S(=O)(c1cccs1)N1CCc2c(sc3ncnc(Nc4ccc(F)cc4Br)c23)C1`: 970 nM.

The compound `Fc1cc(Cl)ccc1Nc1ncnc2sc3c(c12)CCN(Cc1ccccc1)C3` displayed an IC50 of 1310 nM. The same measure, in the same setting: the same measure for `O=S(=O)(c1ccc(F)cc1F)N1CCc2c(sc3ncnc(Nc4cccc(F)c4)c23)C1`: 2020 nM; for `COc1cc(F)ccc1Nc1ncnc2sc3c(c12)CCN(S(=O)(=O)c1ccccc1[N+](=O)[O-])C3`: 1100 nM. The same measure, in the same setting: the result for `O=[N+]([O-])c1ccccc1S(=O)(=O)N1CCc2c(sc3ncnc(Nc4ccc(Cl)cc4F)c23)C1` reads 1260 nM; that for `CN1CCc2c(sc3ncnc(Nc4ccc(Cl)cc4)c23)C1`, 1820 nM. The same measure, in the same setting: the result for `COc1cc(F)ccc1Nc1ncnc2sc3c(c12)CCN(Cc1ccccc1)C3` reads 1000 nM. Consider `COc1ccc(S(=O)(=O)N2CCc3c(sc4ncnc(Nc5cccc(Cl)c5)c34)C2)cc1`, for which the concentration for half-maximal inhibition (IC50) was determined as 1400 nM. Same read-out and setting: the result for `Cc1cccc(Nc2ncnc3sc4c(c23)CCN(C(=O)OC(C)(C)C)C4)c1` reads 2500 nM; that for `Cc1cccc(Nc2ncnc3sc4c(c23)CCCC4)c1`, 1790 nM. On the same count and under the same terms, the result for `Cc1ccc(Nc2ncnc3sc4c(c23)CCN(S(=O)(=O)c2cccs2)C4)c(Br)c1` reads 1560 nM; that for `O=[N+]([O-])c1ccccc1S(=O)(=O)N1CCc2c(sc3ncnc(Nc4ccc(Br)cc4)c23)C1`, 1250 nM; that for `O=S(=O)(c1cccs1)N1CCc2c(sc3ncnc(Nc4ccc(F)cc4F)c23)C1`, 1460 nM.

As to `COc1cc(F)ccc1Nc1ncnc2sc3c(c12)CCN(C(=O)OC(C)(C)C)C3`, the IC50 was determined as 1340 nM. Still for that read-out and setting: the result for `CC(C)(C)OC(=O)N1CCc2c(sc3ncnc(Nc4ccc(Cl)cc4)c23)C1` reads 2240 nM; that for `CN1CCc2c(sc3ncnc(Nc4ccc(Cl)cc4F)c23)C1`, 1850 nM. Same read-out and setting: the result for `O=S(=O)(c1ccc(F)cc1F)N1CCc2c(sc3ncnc(Nc4ccc(Cl)cc4)c23)C1` reads 1500 nM; that for `Fc1ccc(Nc2ncnc3sc4c(c23)CCN(Cc2ccccc2)C4)c(Br)c1`, 1120 nM; that for `Cc1cccc(Nc2ncnc3sc4c(c23)CCN(Cc2ccccc2)C4)c1`, 2110 nM. The compound `Cc1cccc(Nc2ncnc3sc4c(c23)CCN(S(=O)(=O)c2ccc(F)cc2F)C4)c1` showed an IC50 of 2400 nM. On the same count and under the same terms, the result for `Cc1ccc(Nc2ncnc3sc4c(c23)CCN(C(=O)OC(C)(C)C)C4)c(Br)c1` reads 1700 nM.

Compound `O=S(=O)(c1ccc(F)cc1F)N1CCc2c(sc3ncnc(Nc4ccc(F)cc4Br)c23)C1` returned an IC50 of 1280 nM. On the same count and under the same terms, the same measure for `COc1ccc(S(=O)(=O)N2CCc3c(sc4ncnc(Nc5ccc(Cl)cc5)c34)C2)cc1`: 1220 nM; for `CC(C)(C)OC(=O)N1CCc2c(sc3ncnc(Nc4cccc(F)c4)c23)C1`: 2190 nM; for `O=[N+]([O-])c1ccccc1S(=O)(=O)N1CCc2c(sc3ncnc(Nc4ccc(F)cc4Br)c23)C1`: 1160 nM. For `COc1ccc(S(=O)(=O)N2CCc3c(sc4ncnc(Nc5ccc(C)cc5Br)c34)C2)cc1`, the IC50 was 1890 nM.

Regarding `CC(C)(C)OC(=O)N1CCc2c(sc3ncnc(Nc4cccc(Cl)c4)c23)C1`, the IC50 is 2170 nM. The IC50 values of the last two compounds are within 1.5-fold of each other. On the same count and under the same terms, the same measure for `CN1CCc2c(sc3ncnc(Nc4ccc(F)cc4F)c23)C1`: 1090 nM. The same measure, in the same setting: the same measure for `O=S(=O)(c1cccs1)N1CCc2c(sc3ncnc(Nc4ccc(Br)cc4)c23)C1`: 1390 nM.

The test system of another experiment is SUNE1. Put plainly: Cytotoxicity against human SUNE1 cells assessed as decrease in cell viability incubated for 24 hrs by MTT assay. The class given is functional, cell-based. The method, boiled down:
(§1)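 IC50 from an 8–10 point concentration gradient by MTT assay. Panel covers renal cell carcinoma and nasopharyngeal carcinoma lines. Values are mean ± SD, n = 3.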
(In general: Tetrazolium assays rely on reduction of a dye to a coloured formazan, in cell work by metabolically active cells.)
`COc1ccc(S(=O)(=O)N2CCc3c(sc4ncnc(Nc5ccc(Br)cc5)c34)C2)cc1`: the outcome was Active.

For the next experiment, the system named is CNE. Description: Cytotoxicity against human CNE1 cells assessed as decrease in cell viability incubated for 24 hrs by MTT assay. The format is functional, cell-based. An outline of the steps: as §1
`COc1ccc(S(=O)(=O)N2CCc3c(sc4ncnc(Nc5ccc(Br)cc5)c34)C2)cc1`: the outcome was Active.

The species entered for another experiment is Homo sapiens. Description: Cytotoxicity against human HNE1 cells assessed as decrease in cell viability incubated for 24 hrs by MTT assay. The class given is functional, cell-based. The method, boiled down: as §1
For `COc1ccc(S(=O)(=O)N2CCc3c(sc4ncnc(Nc5ccc(Br)cc5)c34)C2)cc1`, the result was Active.

In another experiment the test system is CAKI-1. Put plainly: Cytotoxicity against human Caki1 cells assessed as decrease in cell viability incubated for 24 hrs by MTT assay. The format is functional, cell-based. An outline of the steps:
as §1
As for `COc1ccc(S(=O)(=O)N2CCc3c(sc4ncnc(Nc5ccc(Br)cc5)c34)C2)cc1`, the result was Active.

The test system of the next experiment is A498. Put plainly: Cytotoxicity against human A498 cells assessed as decrease in cell viability incubated for 24 hrs by MTT assay. The format is functional, cell-based. The method, boiled down: as §1
Regarding `COc1ccc(S(=O)(=O)N2CCc3c(sc4ncnc(Nc5ccc(Br)cc5)c34)C2)cc1`, the result was Active.

In another experiment the test system is CNE-2. Description: Cytotoxicity against human CNE2 cells assessed as decrease in cell viability incubated for 24 hrs by MTT assay. The class given is functional, cell-based. The method, boiled down: as §1
As to `COc1ccc(S(=O)(=O)N2CCc3c(sc4ncnc(Nc5ccc(Br)cc5)c34)C2)cc1`, the outcome was Active.

The next experiment deals with 786-0. Description: Cytotoxicity against human 786-O cells assessed as decrease in cell viability incubated for 24 hrs by MTT assay. The format is functional, cell-based. An outline of the steps: as §1
For `COc1ccc(S(=O)(=O)N2CCc3c(sc4ncnc(Nc5ccc(Br)cc5)c34)C2)cc1`, the outcome was Active.
